Screens deposited in PubChem BioAssay by The Scripps Research Institute Molecular Screening Center.
CHO parental Ca: counter-screen for OX1R antagonists: effect in parental CHO cells. inhibition, % at 5.6 µM. parental CHO-K1, ATP-induced calcium, Fluo-8 fluorescence. AID 463079. 330,000 compounds, 0.63% hits;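 active means inhibition above that plate's mean sample inhibition plus 3 SD, cut at about 26% in these data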;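 further: 0% = ATP-challenged DMSO wells and 100% = DMSO wells without ATP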
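Assay system – parental CHO cells · Reagent – ATP stimulus · Detection – intracellular calcium via Fluo-8 no-wash fluorescent dye · Evaluation – percent inhibition of ATP-evoked calcium rise, normalized to controls · Controls – ATP wells versus no-ATP DMSO wells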
TAAR1 agonist: agonists of human TAAR1; 360,000 compounds, 0.99% hits; CHO RD-HGA16 TAAR1, Fluo-8 calcium fluorescence; vehicle wells 0%, saturating PEA agonist 100%; AID 624467; Q96RJ0; activation, % at 3 µM;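 active means activation above the mean activation of all test compounds in the run plus 3 SD, cut at about 38% in these data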
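Test system: RD-HGA16 (CHO) cells co-expressing Gα16 and hTAAR1 / Benchmarks: DMSO vehicle as 0%, PEA at EC100 as 100% / Repeats: no replicates (n 1) / Measure: % activation from peak over basal fluorescence ratio, DMSO-to-PEA scaled / Timing: 17-24 h plating, Fluo-8 75 min 37 °C, 30 min RT / Technique: kinetic Fluo-8 calcium fluorescence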
OX1R antag-1: human HCRTR1 antagonism; O43613; CHO/OX1R cells, Fluo-8 calcium fluorescence, orexin A; inhibition, % at 5 µM; 330,000 compounds, 0.43% hits;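 active means inhibition above its plate's threshold, mean inhibition of all tested compounds on the plate plus 3 SD, cut at about 37% in these data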;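 further: 0% = orexin A challenge wells and 100% = SB-334867-A antagonist wells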
Target sequence (O43613 whole entry, looked up): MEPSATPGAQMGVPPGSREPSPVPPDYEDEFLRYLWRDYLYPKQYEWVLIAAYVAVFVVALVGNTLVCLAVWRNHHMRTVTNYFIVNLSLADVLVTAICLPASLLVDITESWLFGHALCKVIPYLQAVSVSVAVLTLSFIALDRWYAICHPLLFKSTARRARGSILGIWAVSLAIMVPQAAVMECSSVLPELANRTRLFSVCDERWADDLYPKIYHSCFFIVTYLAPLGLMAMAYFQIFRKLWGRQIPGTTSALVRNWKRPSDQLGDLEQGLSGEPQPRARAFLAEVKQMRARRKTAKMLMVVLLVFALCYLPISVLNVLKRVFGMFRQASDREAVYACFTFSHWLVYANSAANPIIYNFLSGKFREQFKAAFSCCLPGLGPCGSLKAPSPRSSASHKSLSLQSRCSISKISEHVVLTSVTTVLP
GPR7 antag: blocks human GPR7 receptor signaling; 290,000 compounds, 1.1% hits; inhibition, % at 4.4 µM; GPR7-expressing cells, fluorescence antagonist assay; AID 1861; P48145; in the data active means inhibition above about 16%, passing the limit was not always enough;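 further: cells stimulated with the agonist NPW; 0% = agonist with vehicle and 100% = vehicle without agonist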
OX1R antag-2: antagonists of human orexin 1 receptor (OX1R); OX1R-expressing cells, FRET antagonist read-out; inhibition, % at 6.6 µM; 330,000 compounds, 1.8% hits; AID 485270; in the data active means inhibition mostly above about 38%, no sharp cut-off; inactive means mostly below about 40%;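 further: 0% = agonist challenge alone and 100% = reference antagonist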
TAAR1 antag: human TAAR1 antagonism; inhibition, % at 3 µM; CHO RD-HGA16 TAAR1, Fluo-8 calcium fluorescence, antagonist; 360,000 compounds, 1.5% hits; AID 624466; Q96RJ0;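 active means inhibition above a per-plate cutoff, the mean inhibition of test compounds on that plate plus 3 SD, cut at about 49% in these data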;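 further: 0% = DMSO plus EC80 beta-PEA response and 100% = DMSO alone without agonist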
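Test system – hTAAR1-expressing CHO RD-HGA16 cells, Gα16-coupled · Reagent – β-PEA at EC80 concentration, post-compound challenge · Compound dosing – 3 µM, single point · Timing – 140 s kinetic read after compound, 140 s after agonist · Detection – Fluo-8 intracellular calcium dye fluorescence, real-time kinetic reads · Control set – DMSO and EC80 PEA controls · Repeats – n of 1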
nonsel antag count: nonselective antagonist in TAAR1 antagonist counter-screen; counterscreen cell line, calcium fluorescence, antagonist mode; shares compounds with TAAR1 antag; AID 651780; 2,400 compounds, 77% hits; inhibition, % at 3 µM; in the data active means inhibition above about 22%;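 further: CHO-Ga16 host cells stimulated with ATP at an EC80 level; 0% = agonist EC80 plus vehicle and 100% = vehicle without agonist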
TAAR1 antag conf: human TAAR1 antagonism, confirmed. shares compounds with TAAR1 antag. TAAR1-expressing cells, fluorescence antagonist read-out. inhibition, % at 3 µM. 2,400 compounds, 40% hits. AID 651785; in the data active means inhibition above about 49%;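 further: CHO-Ga16 host cells challenged with agonist PEA near its EC80; 0% = agonist at EC80 plus vehicle and 100% = vehicle with no agonist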
Ga16 ag counter: counter-screen for TAAR1 antagonists: nonselective Ga16 agonists | shares compounds with TAAR1 antag | Ga16-expressing cells, calcium fluorescence, agonist counterscreen | activation, % at 3 µM | 2,400 compounds, 18% hits; in the data active means activation above about 12%;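 further: 0% = vehicle wells and 100% = saturating stimulus response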
TAAR1 ag counter: TAAR1 agonism, antagonist counter-screen. shares compounds with TAAR1 antag. hTAAR1 cell line, fluorescence activation, agonist mode. activation, % at 3 µM. 2,400 compounds, 2% hits; in the data active means activation above about 37%;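 further: CHO cells stably expressing TAAR1 with calcium dye readout; 0% = DMSO vehicle and 100% = full agonist response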
An asterisk follows results filed as active. Hits are enriched below; roughly 4.5% of the tested compounds scored in any of these assays.

CSc1ncnc2c1ncn2CCCNCCCN1CCCC1=O was read as TAAR1 agonist 4 and TAAR1 antag -19.
For CN(CC(=O)Nc1ccc(F)cc1)C(=O)c1cc(-c2cccs2)nn1-c1ccccc1 the results were TAAR1 agonist 6, TAAR1 antag 69*, nonsel antag count 28*, TAAR1 antag conf 45, Ga16 ag counter 6 and TAAR1 ag counter 8.
CC1CCCC(NC(=O)CN(C)CC(=O)Nc2ccc(F)cc2)C1C (stereo not drawn) was read as CHO parental Ca -20, TAAR1 agonist 2, OX1R antag-1 -9, OX1R antag-2 -3 and TAAR1 antag -18.
`COc1cccc(CN(C)C(=O)c2cccc(S(=O)(=O)N3CCN(c4ccccc4)CC3)c2)c1OC` gave TAAR1 agonist 7 and TAAR1 antag 11.
`COc1ccc(C2=NOC(C(=O)N3CCN(c4ccccc4OC)CC3)C2)cc1` (stereo not drawn) gave CHO parental Ca -16, TAAR1 agonist 10, OX1R antag-1 -35, GPR7 antag -8, OX1R antag-2 -3, TAAR1 antag 51*, nonsel antag count 21, TAAR1 antag conf 23, Ga16 ag counter 8 and TAAR1 ag counter 8.
`Cc1ccc(S(=O)(=O)N(C)C)cc1NC(=O)c1cc(-c2ccncc2)nc2ccccc12` gave CHO parental Ca -2, TAAR1 agonist 12, OX1R antag-1 -22, OX1R antag-2 -1, TAAR1 antag 54*, nonsel antag count 21, TAAR1 antag conf 34, Ga16 ag counter 7 and TAAR1 ag counter 10.
For COc1ccc2c(c1)c(CCN1C(=O)c3ccccc3C1=O)cn2C(=O)c1ccco1 the results were CHO parental Ca -19, TAAR1 agonist 5, OX1R antag-1 -20, GPR7 antag -17, OX1R antag-2 -1, TAAR1 antag 57*, nonsel antag count 12, TAAR1 antag conf 32, Ga16 ag counter 2 and TAAR1 ag counter 4.
For CC(C)Oc1ccccc1-c1cc(C(=O)N/N=C/c2cccnc2)c2ccccc2n1 the results were CHO parental Ca -27, TAAR1 agonist 9, OX1R antag-1 -23, GPR7 antag -24, OX1R antag-2 20, TAAR1 antag 50*, nonsel antag count 21, TAAR1 antag conf 30, Ga16 ag counter 6 and TAAR1 ag counter 5.
COc1ccc(OC)c(N(CC(=O)NCc2ccccc2)S(=O)(=O)c2ccc(OC)c(OC)c2)c1 was read as CHO parental Ca -16, TAAR1 agonist 14, OX1R antag-1 -14, GPR7 antag -6, OX1R antag-2 39, TAAR1 antag 51*, nonsel antag count 22*, TAAR1 antag conf 36, Ga16 ag counter 9 and TAAR1 ag counter 8.
Screening CCN(CC)CCNC(=O)c1ccc(NC(=O)c2cn(-c3ccc(F)cc3)nc2-c2cccc(OC)c2)cc1 returned CHO parental Ca 2, TAAR1 agonist 7, OX1R antag-1 -19, GPR7 antag 15, OX1R antag-2 15 and TAAR1 antag 12.
Screening O=C(N[C@H](C(=O)N1CCC[C@H]1C(=O)NCc1ccccc1)C1CCCCC1)c1ccccc1 returned TAAR1 agonist -2 and TAAR1 antag 10.
CCC(C)Sc1cc(-c2nc3ccccn3c2NC2CCCCC2)ccc1OC (stereo not drawn) was read as CHO parental Ca 15, TAAR1 agonist 4, OX1R antag-1 15, OX1R antag-2 39, TAAR1 antag 79*, nonsel antag count 42*, TAAR1 antag conf 63*, Ga16 ag counter 8 and TAAR1 ag counter 13.
O=C(NC1CCCc2c1cnn2-c1ccccc1F)c1ccncc1 (stereo not drawn) was read as TAAR1 agonist 3 and TAAR1 antag 5.
`Cc1ccc(CNC(=O)CCC(=O)n2ncc3cc(C)ccc32)cc1` gave CHO parental Ca 7, TAAR1 agonist -3, OX1R antag-1 -3, GPR7 antag -6, OX1R antag-2 2 and TAAR1 antag -18.
Screening COC(=O)[C@]12C[C@H](CC(=O)NCC34CC5CC(CC(C5)C3)C4)C(=O)N(Cc3ccc4c(c3)OCO4)C1=C[C@H](C(C)(C)C)O[C@@H]2C returned TAAR1 agonist -1 and TAAR1 antag 4.
Cc1ccc2nc(-c3ccccc3)cc(C(=O)N(C)CC(=O)Nc3ccccc3Br)c2c1 was read as CHO parental Ca -31, TAAR1 agonist 7, OX1R antag-1 1, OX1R antag-2 17, TAAR1 antag 61*, nonsel antag count 31*, TAAR1 antag conf 56*, Ga16 ag counter 9 and TAAR1 ag counter 7.
Screening OCCN1CN(c2ccccc2)C(=S)N(c2ccccc2)C1 returned TAAR1 agonist 2 and TAAR1 antag -17.
Screening COc1ccc(NC(=O)c2sc3ncnc(N4CCN(c5ccccn5)CC4)c3c2C)cc1Cl returned CHO parental Ca 30, TAAR1 agonist 12, OX1R antag-1 17, GPR7 antag 11, OX1R antag-2 33, TAAR1 antag 80*, nonsel antag count 48*, TAAR1 antag conf 55*, Ga16 ag counter 13* and TAAR1 ag counter 13.
Screening CC(C)(C)C(=O)c1c(N)[nH]c(C(=O)c2ccccc2)c1-c1ccc([N+](=O)[O-])cc1 returned TAAR1 agonist 0 and TAAR1 antag 4.
Cc1ccccc1S(=O)(=O)N1CCCc2nc(-c3ccc(F)cc3)ccc21 was read as TAAR1 agonist 5 and TAAR1 antag 19.
`COc1ccc(-c2cc(C(=O)Nc3ccc(O)cc3)c3ccccc3n2)cc1OC` gave CHO parental Ca -3, TAAR1 agonist 17, OX1R antag-1 -12, GPR7 antag -1, OX1R antag-2 17, TAAR1 antag 62*, nonsel antag count 33*, TAAR1 antag conf 48, Ga16 ag counter 11 and TAAR1 ag counter 9.
O=c1oc(C2(O)CCCCC2)cc2ccc(/C=C/c3ccc(F)cc3)cc12 was read as CHO parental Ca -19, TAAR1 agonist 5, OX1R antag-1 6, OX1R antag-2 9, TAAR1 antag 63*, nonsel antag count 26*, TAAR1 antag conf 24, Ga16 ag counter 4 and TAAR1 ag counter 4.
